This is an account of results in ChEMBL document CHEMBL4819102, “SAR insights into TET2 catalytic domain inhibition: Synthesis of 2-Hydroxy-4-Methylene-pentanedicarboxylates” (Bioorg Med Chem, 2021).

Assay [1] in a line: Inhibition of TET (unknown origin). More on the design: species or system Homo sapiens.
For assay [2], the system named is THP-1. Put plainly: Inhibition of TET in human THP-1 cells assessed as reduction in 5hmc/5mc level at 25 uM incubated for 12 hrs by dot blot analysis relative to control. The format is cell-based. The method, boiled down: (§1)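 THP1 cells at 0.3x10^6/mL exposed 12 h to ester prodrugs (25, 50, 100 µM) with 100 µM sodium ascorbate. Genomic DNA denatured in NaOH/EDTA at 95 °C, two-fold serial dilutions dot-blotted, probed with anti-5hmC and anti-5mC antibodies, and loading checked by methylene blue. Inhibition taken from the 5hmC/5mC ratio; means of at least three experiments, below 5% reported not detected.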

For assay [3], the system named is THP-1. Put plainly: Inhibition of TET in human THP-1 cells assessed as reduction in 5hmc/5mc level at 50 uM incubated for 12 hrs by dot blot analysis relative to control. The format is cell-based. A digest of the protocol: as §1
In assay [4] the test system is THP-1. Put plainly: Inhibition of TET in human THP-1 cells assessed as reduction in 5hmc/5mc level at 100 uM incubated for 12 hrs by dot blot analysis relative to control. The format is cell-based. The method, boiled down:
as §1

For assay [5], the target named is T1, Methylcytosine dioxygenase TET2 (Homo sapiens, UniProt Q6N021). Put plainly: Inhibition of recombinant human GST-tagged TET2 (1099 to 1936 residues) expressed in Escherichia coli BL21 (DE3)pLysS assessed as reduction in 5hmc level incubated for 2 hrs by ELISA. (In general: In an ELISA, binding on a coated surface is turned into a signal by an enzyme label.)

Assay [6] addresses T1, Methylcytosine dioxygenase TET2. Put plainly: Potency index, ratio of IC50 of NOG to IC50 of compound for inhibition of recombinant human GST-tagged TET2 (1099 to 1936 residues) expressed in Escherichia coli BL21 (DE3)pLysS assessed as reduction in 5hmc level incubated for 2 hrs by ELISA.
Assay [7] has as its target T2, Methylcytosine dioxygenase TET1 (Homo sapiens, UniProt Q8NFU7). Put plainly: Inhibition of TET1 (unknown origin).
For assay [8], the target named is T3, Methylcytosine dioxygenase TET3 (Homo sapiens, UniProt O43151). Put plainly: Inhibition of TET3 (unknown origin).
In assay [9] the target is T2, Methylcytosine dioxygenase TET1. Put plainly: Inhibition of TET1 (unknown origin) at 10 mM in presence of alpha-KG relative to control.
The target is the same in assay [10]. Put plainly: Inhibition of TET1 (unknown origin) at 50 mM in presence of alpha-KG relative to control.
Assay [11] deals with T1, Methylcytosine dioxygenase TET2. Particulars: dose 10.0 mM.
Assay [12] has the same target. To be noted: dose 50.0 mM.
Assay [13] has as its target T2, Methylcytosine dioxygenase TET1. Put plainly: Inhibition of recombinant human N-terminal Flag-tagged TET1 (1418 to 2136 residues) expressed in Baculovirus infected Sf9 cells assessed as reduction in 5hmc level incubated for 2 hrs by ELISA.
Assay [14] has as its target T3, Methylcytosine dioxygenase TET3. Put plainly: Inhibition of recombinant human N-terminal Flag-tagged C-terminal His-tagged TET3 (824 to 1795 residues) expressed in Baculovirus infected Sf9 cells assessed as reduction in 5hmc level incubated for 2 hrs by ELISA.
In assay [15] the target is T1, Methylcytosine dioxygenase TET2. Put plainly: Binding affinity to human recombinant TET2 (1099 to 1936) catalytic domain assessed as dissociation constant by micro-scale thermophoresis analysis.
Assay [16] has the same target. Put plainly: Reversible inhibition of recombinant human GST-tagged TET2 (1099 to 1936 residues) expressed in Escherichia coli BL21 (DE3)pLysS assessed as restoration of enzyme activity in presence of alpha-KG at 20 uM incubated for 2 hrs by ELISA. The method, boiled down: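 TET2 catalytic domain (100 nM) preincubated with 12.5 µM inhibitor, then α-KG added at increasing concentrations. Anti-5hmC/HRP detection, TMB read at 450 nm; activity expressed relative.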

The source made the active and inactive calls. The rule behind the calls is not given here.

As a reminder, the IC50 is the concentration that gives 50% inhibition. Broadly, the inhibition is the relative decrease from the control value, in per cent. In general, Kd refers to the equilibrium constant for the complex coming apart.

T2 sequence (Q8NFU7 whole entry): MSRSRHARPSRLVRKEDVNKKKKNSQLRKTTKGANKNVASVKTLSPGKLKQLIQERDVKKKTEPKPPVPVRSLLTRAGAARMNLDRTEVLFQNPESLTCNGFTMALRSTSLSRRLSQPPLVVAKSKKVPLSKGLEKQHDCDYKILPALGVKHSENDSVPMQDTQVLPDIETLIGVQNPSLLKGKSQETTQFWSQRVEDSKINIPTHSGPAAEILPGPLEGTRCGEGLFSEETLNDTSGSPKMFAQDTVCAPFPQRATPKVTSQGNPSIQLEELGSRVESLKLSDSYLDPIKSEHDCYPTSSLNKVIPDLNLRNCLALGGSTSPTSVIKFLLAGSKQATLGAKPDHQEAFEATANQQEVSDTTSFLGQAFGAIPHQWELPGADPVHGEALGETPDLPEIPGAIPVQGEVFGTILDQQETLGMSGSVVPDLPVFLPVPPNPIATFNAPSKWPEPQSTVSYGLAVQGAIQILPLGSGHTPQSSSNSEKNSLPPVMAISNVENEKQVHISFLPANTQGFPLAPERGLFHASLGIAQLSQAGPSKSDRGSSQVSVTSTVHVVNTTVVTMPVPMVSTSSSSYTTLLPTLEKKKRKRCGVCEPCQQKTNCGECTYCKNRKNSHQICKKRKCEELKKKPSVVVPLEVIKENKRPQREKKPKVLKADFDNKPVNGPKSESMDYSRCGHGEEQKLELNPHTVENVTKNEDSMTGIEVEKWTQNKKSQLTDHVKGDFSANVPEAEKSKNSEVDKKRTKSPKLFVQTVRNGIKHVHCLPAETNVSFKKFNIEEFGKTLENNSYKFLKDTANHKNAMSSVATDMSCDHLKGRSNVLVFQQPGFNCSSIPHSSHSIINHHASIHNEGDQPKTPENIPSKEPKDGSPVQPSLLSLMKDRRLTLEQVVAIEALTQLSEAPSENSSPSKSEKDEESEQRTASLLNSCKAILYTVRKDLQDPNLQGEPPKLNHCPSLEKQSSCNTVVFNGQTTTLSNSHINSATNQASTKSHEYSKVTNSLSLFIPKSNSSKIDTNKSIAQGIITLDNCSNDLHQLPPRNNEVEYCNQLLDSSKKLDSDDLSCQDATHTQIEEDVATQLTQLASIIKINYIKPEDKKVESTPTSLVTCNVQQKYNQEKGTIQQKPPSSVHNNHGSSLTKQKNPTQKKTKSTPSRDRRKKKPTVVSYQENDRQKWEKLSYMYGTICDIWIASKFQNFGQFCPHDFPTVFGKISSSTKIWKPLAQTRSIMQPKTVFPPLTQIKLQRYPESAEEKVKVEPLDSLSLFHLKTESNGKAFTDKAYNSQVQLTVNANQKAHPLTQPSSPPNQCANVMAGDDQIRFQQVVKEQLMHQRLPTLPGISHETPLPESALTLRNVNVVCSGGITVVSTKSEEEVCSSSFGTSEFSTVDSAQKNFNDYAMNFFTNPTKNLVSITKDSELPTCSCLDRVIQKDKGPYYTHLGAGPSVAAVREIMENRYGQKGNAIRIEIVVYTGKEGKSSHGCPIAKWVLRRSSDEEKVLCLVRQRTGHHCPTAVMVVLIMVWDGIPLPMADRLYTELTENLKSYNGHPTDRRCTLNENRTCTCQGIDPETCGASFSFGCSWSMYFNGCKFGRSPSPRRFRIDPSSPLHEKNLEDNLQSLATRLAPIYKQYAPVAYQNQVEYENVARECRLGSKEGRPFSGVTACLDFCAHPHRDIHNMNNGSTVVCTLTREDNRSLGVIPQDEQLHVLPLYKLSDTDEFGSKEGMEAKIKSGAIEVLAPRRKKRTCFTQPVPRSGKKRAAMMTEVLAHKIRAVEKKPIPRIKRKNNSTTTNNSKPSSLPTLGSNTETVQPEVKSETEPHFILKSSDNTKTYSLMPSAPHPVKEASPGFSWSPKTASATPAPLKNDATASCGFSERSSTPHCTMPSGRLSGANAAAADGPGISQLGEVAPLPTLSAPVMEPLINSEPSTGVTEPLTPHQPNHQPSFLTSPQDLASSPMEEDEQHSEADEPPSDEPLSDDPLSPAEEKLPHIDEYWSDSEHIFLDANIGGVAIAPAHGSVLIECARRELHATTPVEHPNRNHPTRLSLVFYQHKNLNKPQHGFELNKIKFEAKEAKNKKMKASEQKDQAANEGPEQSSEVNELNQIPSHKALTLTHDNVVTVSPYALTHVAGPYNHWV

Take `O=C(O)CNC(=O)C(=O)O` [N-OXALYLGLYCINE]: 80 µM corresponded to half-maximal inhibition in assay [1] (IC50).

Consider `C=C(CC(F)(F)C(=O)OCC)C(=O)OCC`, for which the inhibition in the assay with THP-1 [2] was 12%; with THP-1 [3], 20%; with THP-1 [4] it was 29%.

`C=C(C[C@@H](O)C(=O)O)C(=O)O`: the IC50 in assay [5] came to 11 µM. Further, the Ratio IC50 in [6] came to 2.

Regarding `C=C(CC(O)(C(=O)OCC)C(F)(F)F)C(=O)OCC` (racemic), the figures for the inhibition in the assay on THP-1 [2], in the assay on THP-1 [3] and in the assay with THP-1 [4] were 49%, 67% and 79%, respectively.

For `C=C(CC(O)(C(=O)OCC)C(C)C)C(=O)OCC` (racemic), the inhibition was 17% with THP-1 [2], 37% in the assay with THP-1 [3] and 43% with THP-1 [4].

With `C=C(CC(C)(O)C(=O)OCC)C(=O)OCC` (racemic), the inhibition in the assay with THP-1 [2] is 54%; in the assay on THP-1 [3], 71%; in the assay with THP-1 [4], 80%.

On to `O=C(O)/C=C/C(=O)O` [FUMARIC ACID], for which the IC50 in assay [1] was 2400 µM.

Regarding `C=C(CC(=O)C(=O)OCC)C(=O)OCC`, the inhibition in the assay with THP-1 [2] was under 5%; with THP-1 [3] it was 27%; with THP-1 [4], 44%.

With `C=C(NC(C)=O)C(=O)OC`, the inhibition in the assay with THP-1 [2], in the assay with THP-1 [3] and in the assay with THP-1 [4] was under 5% each time.

As for `C=C(CC(O)(CC)C(=O)OCC)C(=O)OCC` (racemic), the inhibition with THP-1 [2] stood at 29%; with THP-1 [3] it was 45%; in the assay on THP-1 [4], 48%.

Regarding `O=C(O)CC[C@H](O)C(=O)O`, in assay [1], 3600 µM corresponded to half-maximal inhibition (IC50).

With `CCOC(=O)C(=O)CC1(C(=O)OCC)CC1`, the inhibition is 19% in the assay on THP-1 [2], 29% in the assay on THP-1 [3] and 33% in the assay on THP-1 [4].

Consider `O=C(O)CCC(=O)O` [SUCCINIC ACID], for which the IC50 in assay [1] was 2800 µM.

For the compound `C=C(C[C@H](O)C(=O)O)C(=O)O`, in [5], the half-inhibitory concentration (IC50) was 10.5 µM. The Ratio IC50 in assay [6] came out at 2.

For the compound `C=C(CC(F)C(=O)OCC)C(=O)OCC` (racemic), the inhibition turned out to be 9% in the assay on THP-1 [2], 11% in the assay with THP-1 [3] and 41% in the assay with THP-1 [4].

In the case of `O=C(C[C@@H](O)CCc1ccc(O)c(O)c1)O[C@@H]1Cc2c(O)cc(O)cc2C[C@@H]1c1ccc(O)c(O)c1`, the IC50 in assay [7] was 3.48 µM; in [8], 2.31 µM.

Regarding `C=C(CCC(=O)OC)C(=O)OC`, the inhibition with THP-1 [2] was under 5%; in the assay with THP-1 [3], 7%; with THP-1 [4], 22%.

Regarding `O=C(O)CC[C@@H](O)C(=O)O`, half-maximal inhibition in assay [1] (IC50) required 6400 µM. Also, the inhibition in [9] is 28%; in assay [10], 47%; in [11] it was 33%; in assay [12] it was 83%.

For `COC(=O)/C=C/C(=O)OC`, the inhibition in the assay on THP-1 [2] was under 5%; in the assay with THP-1 [3], 21%; in the assay with THP-1 [4], 33%.

Turning to `CCOC(=O)C(O)CC1(C(=O)OCC)CC1` (racemic), the inhibition in the assay with THP-1 [2], with THP-1 [3] and in the assay on THP-1 [4] was under 5% throughout.

For `C=C(CC(C)O)C(=O)OCC` (racemic), the results for the inhibition with THP-1 [2], in the assay with THP-1 [3] and in the assay on THP-1 [4] were 15%, 27% and 47%, respectively.

`C=C(CC(O)C(=O)OCC)C(=O)OCC` (racemic): the inhibition is 55% in the assay with THP-1 [2], 68% with THP-1 [3] and 73% with THP-1 [4].

Take `CC(C)CC(NC(=O)C(=O)O)C(=O)O` (centres undefined): the IC50 in [1] came out at 18.1 µM.

For `O=C(O)/C=C/C(=O)C(=O)O`, the IC50 in assay [5] was 107 µM.

`COC(=O)CCC(O)C(=O)OC` (centres undefined): the figures for the inhibition in the assay with THP-1 [2], in the assay with THP-1 [3] and with THP-1 [4] were 9%, 18% and 29%, respectively.

Turning to `COC(=O)CCC(=O)C(=O)OC`, the inhibition in the assay with THP-1 [2], in the assay with THP-1 [3] and in the assay with THP-1 [4] was under 5% throughout.

For `CCC(CC(=O)C(=O)OC)C(=O)OC` (centres undefined), the inhibition in the assay with THP-1 [2], with THP-1 [3] and in the assay with THP-1 [4] was under 5% in each case.

In the case of `COC(=O)CNC(=O)C(=O)OC`, the inhibition in the assay on THP-1 [2] worked out at 56%; in the assay on THP-1 [3], 62%; with THP-1 [4] it was 64%.

As for `CCOC(=O)C(C)CC(F)(F)C(=O)OCC` (centres undefined), the results for the inhibition in the assay on THP-1 [2], in the assay on THP-1 [3] and in the assay on THP-1 [4] were 14%, 9% and 22%, respectively.

As to `COC(=O)C(=O)CC(C)C(=O)OC` (centres undefined), the inhibition with THP-1 [2], in the assay on THP-1 [3] and in the assay on THP-1 [4] was under 5% throughout.

Regarding `C=C(CC(O)C(=O)O)C(=O)O` (centres undefined), the Ratio IC50 in assay [6] is 2. In addition, the IC50 in [13] was found to be 1.5 µM; in assay [14], 8.8 µM. Besides, the dissociation constant (Kd) in assay [15] is 0.3 µM. The inhibition entry in assay [16] is “Active”.

Regarding `CCOC(=O)C(C)CC(O)C(=O)OCC` (racemic), the results for the inhibition in the assay on THP-1 [2], in the assay with THP-1 [3] and in the assay with THP-1 [4] were under 5%, 14% and 41%, respectively.

Regarding `C=C(CC(Cl)C(=O)OC)C(=O)OC` (centres undefined), the inhibition came to 40% in the assay on THP-1 [2], 54% with THP-1 [3] and 66% with THP-1 [4].

As to `COC(=O)/C=C/C(=O)C(=O)OC`, the results for the inhibition in the assay with THP-1 [2], in the assay on THP-1 [3] and in the assay on THP-1 [4] were 7%, 17% and 34%, respectively.

Take `COC(=O)CCC(=O)OC`: the inhibition is under 5% with THP-1 [2], 7% in the assay on THP-1 [3] and 15% in the assay with THP-1 [4].
